Experimental data from ChEMBL document CHEMBL1909534, “Solvent-free, microwave assisted Knoevenagel condensation of novel 2,5-disubstituted indole analogues and their biological evaluation” (Eur J Med Chem, 2011).
The source made the active and inactive calls. The calls are words filed in the database; no cut-off is given here.

Key:
[1] = system: A549; test: Cytotoxicity against human A549 cells by MTT assay; type: functional, cell-based
Procedure, shortened: (§1)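 Cells grown in RPMI 1640 with 10% FCS, penicillin 100 U/mL and streptomycin 100 μg/mL at 37 °C, 5% CO₂. Seeded at 1 × 10⁵ cells/well. Compounds diluted in DMSO, tested at 0–100 µg/mL. Viability read by MTT kit, with medium-only wells as control. IC50 derived by non-linear regression from three independent experiments.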

[2] = Antioxidant activity assessed as ferric ion reducing ability at after 20 mins by spectrophotometric analysis; type: functional
Procedure, shortened: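 10, 50 and 500 μg samples in 2.5 mL 200 mmol/L sodium phosphate pH 6.6 plus 2.5 mL 1% potassium ferricyanide, 20 min at 50 °C. Then 2.5 mL 10% TCA added; 5 mL of this mixed with 5 mL water and 1 mL 0.1% FeCl3, and A700 read. BHA as standard.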

[3] = system: HEp-2; test: Cytotoxicity against human Hep2 cells by MTT assay; type: functional, cell-based; procedure, shortened: as §1
[4] = system: Radical scavenging activity; test: Antioxidant activity assessed as DPPH free radical scavenging activity after 20 mins; type: functional
Procedure, shortened: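 DPPH method: samples at 10, 50 and 100 μg/100 μl made up to 100 μl with MeOH, mixed with 5 mL 0.1 mM methanolic DPPH, shaken, left 20 min at 27 °C; A517 read against control without sample. % scavenging = (control OD − sample OD)/control OD × 100. BHA as standard.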

[5] = Antioxidant activity assessed as equivalents of ascorbic acid at 10 to 500 ug after 90 mins; type: functional
Procedure, shortened: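 Phosphomolybdenum method: 10, 50 and 500 μg samples mixed with 1.9 mL reagent (0.6 M sulfuric acid, 28 mM sodium phosphate, 4 mM ammonium molybdate), held 90 min at 95 °C, cooled, A695 read against blank. Values are μg ascorbic acid equivalents per mg, taken from an ascorbic acid standard curve.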

[6] = system: HeLa; test: Cytotoxicity against human HeLa cells by MTT assay; type: functional, cell-based; procedure, shortened: as §1

| SMILES | IC50 [1] [µM] | Activity [2] | IC50 [3] [µM] | Activity [4] | Activity [5] | IC50 [6] [µM] |
| --- | --- | --- | --- | --- | --- | --- |
| O=C1NC(=O)/C(=C/c2c(-c3ccccc3)[nH]c3ccc(Cl)cc23)S1 | 4.5 | Dose-dependent effect | 12.1 | Dose-dependent effect | Active | 7 |
| COc1cccc2c1C(=O)c1c(O)c3c(c(O)c1C2=O)C[C@@](O)(C(=O)CO)C[C@@H]3O[C@H]1C[C@H](N)[C@H](O)[C@H](C)O1 [DOXORUBICIN] | 0.7 |  | 8.7 |  |  | 0.71 |
| O=C1NC(=S)NC(=O)C1=Cc1c[nH]c2ccccc12 | 52.3 | Dose-dependent effect | > 100 | Dose-dependent effect | Active | 63 |
| CC1=NNC(=O)/C1=C/c1c(-c2ccccc2)[nH]c2ccc(Cl)cc12 | 1 | Dose-dependent effect | 7.9 | Dose-dependent effect | Active | 2.1 |
| CC1=NNC(=O)/C1=C/c1c(-c2ccccc2)[nH]c2ccc(C)cc12 | 7.7 | Dose-dependent effect | 26.3 | inactive | Active | > 100 |
| Cc1ccc2[nH]c(-c3ccccc3)c(/C=C3\SC(=O)NC3=O)c2c1 | > 100 | Dose-dependent effect | > 100 | inactive | Active | > 100 |
| O=C1NC(=S)NC(=O)C1=Cc1c(-c2ccccc2)[nH]c2ccc(Cl)cc12 | 27.5 | Dose-dependent effect | 45.7 | Dose-dependent effect | Active | 23.5 |
| CC1=NNC(=O)/C1=C/c1c[nH]c2ccccc12 | 3.4 | Dose-dependent effect | 1.2 | Dose-dependent effect | Active | 33.1 |
| O=C1NC(=O)C(=Cc2c(-c3ccccc3)[nH]c3ccc(Cl)cc23)C(=O)N1 | 27 | Dose-dependent effect | > 100 | Dose-dependent effect | Active | 30 |
| Cc1ccc2[nH]c(-c3ccccc3)c(C=C3C(=O)NC(=O)NC3=O)c2c1 | > 100 | Dose-dependent effect | > 100 | inactive | Active | > 100 |
| Cc1ccc2[nH]c(-c3ccccc3)c(C=C3C(=O)NC(=S)NC3=O)c2c1 | > 100 | Dose-dependent effect | > 100 | inactive | Active | > 100 |
| O=C1NC(=O)/C(=C/c2c[nH]c3ccccc23)S1 | 87.7 | Dose-dependent effect | > 100 | Dose-dependent effect | Active | 60.7 |
| O=C1NC(=O)C(=Cc2c[nH]c3ccccc23)C(=O)N1 | 77.4 | Dose-dependent effect | > 100 | Dose-dependent effect | Active | 74 |
